Reference: publication PMC3170876 (Chemmedchem, 2011)

Experiments:
[1] = molecular target: mouse 11β-HSD1 (Mus musculus, UniProt P50172); experiment: Inhibition of mouse 11β-HSD1; format: cell-based
[2] = molecular target: human cytochrome P450 2C19 (Homo sapiens, UniProt P33261); experiment: Inhibition of human cytochrome P450 2C19; format: in vitro ADME
Summary of the method: (§1)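 Human CYP450 isoform inhibition (1A2, 2C9, 2C19, 2D6, 3A4) measured as IC50 or as percent inhibition at 10 μm test compound. For 3A4, two probe substrates were used separately: 7-benzyloxy-trifluoromethylcoumarin (BFC) and […] (BQ). Each value is the mean of two measurements.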

[3] = molecular target: T1, human cytochrome P450 1A2 (Homo sapiens, UniProt P05177); experiment: Inhibition of human cytochrome P450 1A2; format: in vitro ADME
T1 sequence (P05177 1-516): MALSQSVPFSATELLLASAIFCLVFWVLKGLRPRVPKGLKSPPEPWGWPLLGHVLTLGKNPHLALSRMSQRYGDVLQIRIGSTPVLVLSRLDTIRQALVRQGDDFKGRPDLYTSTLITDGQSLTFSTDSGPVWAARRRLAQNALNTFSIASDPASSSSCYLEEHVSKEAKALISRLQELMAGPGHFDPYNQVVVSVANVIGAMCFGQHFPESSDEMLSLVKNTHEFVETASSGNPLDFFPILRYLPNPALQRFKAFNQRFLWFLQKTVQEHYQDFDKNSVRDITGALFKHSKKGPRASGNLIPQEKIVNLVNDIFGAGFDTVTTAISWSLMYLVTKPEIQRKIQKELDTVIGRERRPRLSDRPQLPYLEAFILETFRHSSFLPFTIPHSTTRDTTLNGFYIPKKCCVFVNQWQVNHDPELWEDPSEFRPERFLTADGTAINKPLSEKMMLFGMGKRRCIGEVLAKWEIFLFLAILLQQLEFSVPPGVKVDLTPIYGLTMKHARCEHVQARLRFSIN
Summary of the method: as §1

[4] = Membrane permeability in the Caco-2 cell model; format: in vitro ADME; conditions: human
Summary of the method: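 Caco-2 monolayer permeability. Test compound was applied at 20 μm, and the apparent permeability coefficient (Papp) was determined in the apical-to-basolateral direction.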

[5] = molecular target: human cytochrome P450 3A4 (Homo sapiens, UniProt P08684); experiment: Inhibition of human cytochrome P450 3A4; format: in vitro ADME; conditions: IC50 CYP450 3A4-BQ, substrate BQ; mean of two measurements
Summary of the method: as §1

[6] = molecular target: human 11β-HSD1 (Homo sapiens, UniProt P28845); experiment: 11β-HSD1 inhibition cellular assay; format: cell-based; conditions: IC50, human 11β-HSD1, HEK293 cell line transfected with human HSD11B1 gene; mean of three measurements, variance less than 20 %
[7] = molecular target: T2, human 11β-HSD2 (Homo sapiens, UniProt P80365); experiment: Selectivity: inhibition of human 11β-HSD2; format: cell-based; conditions: at a concentration of 10 μM (data not shown)
T2 sequence (P80365 1-405): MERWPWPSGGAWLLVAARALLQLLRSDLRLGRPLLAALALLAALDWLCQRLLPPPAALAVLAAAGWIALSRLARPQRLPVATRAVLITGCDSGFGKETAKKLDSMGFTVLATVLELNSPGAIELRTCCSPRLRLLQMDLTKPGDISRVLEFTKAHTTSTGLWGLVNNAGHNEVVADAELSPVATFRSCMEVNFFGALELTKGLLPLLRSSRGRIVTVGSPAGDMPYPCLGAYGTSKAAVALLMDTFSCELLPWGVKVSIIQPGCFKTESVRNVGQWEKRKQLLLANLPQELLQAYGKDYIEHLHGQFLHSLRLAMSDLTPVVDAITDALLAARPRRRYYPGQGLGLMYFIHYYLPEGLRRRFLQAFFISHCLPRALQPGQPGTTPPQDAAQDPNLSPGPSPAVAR

[8] = molecular target: T3, 17β-HSD1 (Homo sapiens, UniProt P14061); experiment: Selectivity: inhibition of 17β-HSD1; conditions: at a concentration of 10 μM (data not shown)
T3 sequence (P14061 1-328): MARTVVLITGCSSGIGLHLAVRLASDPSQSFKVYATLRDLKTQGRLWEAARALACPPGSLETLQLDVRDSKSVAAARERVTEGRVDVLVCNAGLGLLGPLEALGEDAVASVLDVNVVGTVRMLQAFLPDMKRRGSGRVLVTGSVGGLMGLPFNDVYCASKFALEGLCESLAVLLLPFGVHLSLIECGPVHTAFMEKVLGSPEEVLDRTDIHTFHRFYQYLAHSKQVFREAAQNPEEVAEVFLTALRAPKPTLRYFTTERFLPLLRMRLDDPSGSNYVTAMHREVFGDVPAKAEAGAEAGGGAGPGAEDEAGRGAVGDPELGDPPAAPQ

[9] = molecular target: human cytochrome P450 2C9 (Homo sapiens, UniProt P11712); experiment: Inhibition of human cytochrome P450 2C9; format: in vitro ADME
Summary of the method: as §1

[10] = molecular target: human cytochrome P450 2D6 (Homo sapiens, UniProt P10635); experiment: Inhibition of human cytochrome P450 2D6; format: in vitro ADME
Summary of the method: as §1

[11] = Metabolic stability in human liver microsomes; format: in vitro ADME; conditions: 37 °C, NADPH, 40 min incubation, mean of two experiments
Summary of the method: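 Parent compound was incubated with human liver microsomes plus NADPH cofactor at 37 °C for 40 min. Loss of parent was followed by HPLC, and half-life and intrinsic clearance were calculated from the depletion. Values are the mean of two experiments.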

human cytochrome P450 3A4, sequence (P08684 whole entry): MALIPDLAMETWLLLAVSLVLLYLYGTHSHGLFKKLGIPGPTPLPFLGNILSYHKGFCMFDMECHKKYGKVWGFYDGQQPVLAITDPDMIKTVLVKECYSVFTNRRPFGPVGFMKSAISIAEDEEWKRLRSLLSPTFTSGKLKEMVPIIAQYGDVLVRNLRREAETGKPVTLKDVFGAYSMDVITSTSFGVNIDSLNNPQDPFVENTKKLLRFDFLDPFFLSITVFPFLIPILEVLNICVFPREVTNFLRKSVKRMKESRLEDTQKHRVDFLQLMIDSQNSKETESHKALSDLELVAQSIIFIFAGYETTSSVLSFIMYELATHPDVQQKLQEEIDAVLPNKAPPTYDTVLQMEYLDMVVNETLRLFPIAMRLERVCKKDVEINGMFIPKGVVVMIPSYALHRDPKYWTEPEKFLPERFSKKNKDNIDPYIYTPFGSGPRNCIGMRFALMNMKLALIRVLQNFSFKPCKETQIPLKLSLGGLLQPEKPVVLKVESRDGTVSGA
human cytochrome P450 2C19, sequence (P33261 whole entry, canonical isoform): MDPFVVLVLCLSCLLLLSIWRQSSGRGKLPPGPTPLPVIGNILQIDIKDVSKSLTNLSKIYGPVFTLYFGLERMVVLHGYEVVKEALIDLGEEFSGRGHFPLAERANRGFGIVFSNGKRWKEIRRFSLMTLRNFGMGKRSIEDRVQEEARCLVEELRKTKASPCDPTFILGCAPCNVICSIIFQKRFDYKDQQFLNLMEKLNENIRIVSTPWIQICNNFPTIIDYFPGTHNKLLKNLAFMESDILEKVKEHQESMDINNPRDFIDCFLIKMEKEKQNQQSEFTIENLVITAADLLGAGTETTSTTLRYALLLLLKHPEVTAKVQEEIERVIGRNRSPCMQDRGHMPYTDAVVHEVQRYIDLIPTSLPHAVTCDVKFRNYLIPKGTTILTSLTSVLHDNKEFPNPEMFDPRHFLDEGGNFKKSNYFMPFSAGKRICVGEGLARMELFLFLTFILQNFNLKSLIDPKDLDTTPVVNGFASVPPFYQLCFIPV
human 11β-HSD1, sequence (P28845 whole entry): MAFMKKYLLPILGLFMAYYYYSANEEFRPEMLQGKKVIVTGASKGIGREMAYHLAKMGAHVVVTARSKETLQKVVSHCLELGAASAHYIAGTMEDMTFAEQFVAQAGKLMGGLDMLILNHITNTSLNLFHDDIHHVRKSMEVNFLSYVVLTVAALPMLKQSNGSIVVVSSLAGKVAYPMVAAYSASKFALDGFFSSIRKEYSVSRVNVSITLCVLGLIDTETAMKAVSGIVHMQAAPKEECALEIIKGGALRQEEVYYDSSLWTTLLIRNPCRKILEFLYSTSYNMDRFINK
mouse 11β-HSD1, sequence (P50172 whole entry): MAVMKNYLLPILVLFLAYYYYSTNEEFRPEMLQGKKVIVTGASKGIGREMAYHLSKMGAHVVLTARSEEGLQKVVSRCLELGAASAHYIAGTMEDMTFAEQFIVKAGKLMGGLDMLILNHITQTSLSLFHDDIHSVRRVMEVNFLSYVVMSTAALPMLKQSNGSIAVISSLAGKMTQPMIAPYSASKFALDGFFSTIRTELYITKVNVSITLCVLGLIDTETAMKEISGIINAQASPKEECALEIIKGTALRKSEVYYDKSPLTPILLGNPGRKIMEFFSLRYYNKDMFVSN
human cytochrome P450 2D6, sequence (P10635 whole entry): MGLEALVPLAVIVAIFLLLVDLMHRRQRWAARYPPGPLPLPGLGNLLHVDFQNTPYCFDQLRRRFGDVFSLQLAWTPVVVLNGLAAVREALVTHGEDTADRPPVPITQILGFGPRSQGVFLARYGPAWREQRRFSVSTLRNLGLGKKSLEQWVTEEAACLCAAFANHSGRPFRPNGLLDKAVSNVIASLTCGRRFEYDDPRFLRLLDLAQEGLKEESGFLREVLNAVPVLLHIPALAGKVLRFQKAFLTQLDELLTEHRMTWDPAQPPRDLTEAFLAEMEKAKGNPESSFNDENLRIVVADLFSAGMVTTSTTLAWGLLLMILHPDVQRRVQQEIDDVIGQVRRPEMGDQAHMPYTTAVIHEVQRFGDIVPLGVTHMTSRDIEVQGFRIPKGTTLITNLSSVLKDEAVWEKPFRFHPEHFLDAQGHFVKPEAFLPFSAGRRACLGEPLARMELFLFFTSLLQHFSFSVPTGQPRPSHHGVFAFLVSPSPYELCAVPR
human cytochrome P450 2C9, sequence (P11712 whole entry): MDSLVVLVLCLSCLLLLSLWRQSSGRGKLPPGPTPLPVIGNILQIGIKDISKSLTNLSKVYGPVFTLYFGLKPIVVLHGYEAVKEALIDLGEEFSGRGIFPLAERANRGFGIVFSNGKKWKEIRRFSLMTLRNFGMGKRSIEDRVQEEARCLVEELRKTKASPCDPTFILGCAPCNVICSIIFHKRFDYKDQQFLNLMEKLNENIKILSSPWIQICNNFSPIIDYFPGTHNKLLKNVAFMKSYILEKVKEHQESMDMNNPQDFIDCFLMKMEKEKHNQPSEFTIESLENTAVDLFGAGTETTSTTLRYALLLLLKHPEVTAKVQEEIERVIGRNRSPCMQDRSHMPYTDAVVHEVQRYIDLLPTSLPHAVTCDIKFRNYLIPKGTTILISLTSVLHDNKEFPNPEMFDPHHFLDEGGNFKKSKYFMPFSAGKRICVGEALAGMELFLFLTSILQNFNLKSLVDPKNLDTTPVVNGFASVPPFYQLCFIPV

SMILES | IC50 [1] | IC50 [2] | IC50 [3] | melting point | Papp A→B at 20 μM [4] | IC50 [5] | IC50 [6] | inhibition against human 11β-HSD2 [7] | inhibition against 17β-HSD1 [8] | IC50 [9] | IC50 [10] | CLint [11]
O=C(C[S+]([O-])Cc1cccs1)C12CC3CC(CC(C3)C1)C2 (centres unmarked) [Compound 14, 1-(Adamantan-1-yl)-2-(thiophen-2-ylmethanesulfinyl)ethanone] | 0.02 µM | 30 µM | 33 µM | 95 to 98 °C | 22 ×10⁻⁶ cm/s | 12 µM | < 0.05 µM |  |  |  |  | 
Cn1ccnc1[S+]([O-])CC(=O)C12CC3CC(CC(C3)C1)C2 (centres unmarked) [Compound 31, 1-(Adamantan-1-yl)-2-(1-methyl-1H-imidazole-2-sulfinyl)ethanone] | 0.121 µM |  |  | 86 to 89 °C | 44 ×10⁻⁶ cm/s |  | 0.048 µM | inactive | inactive |  |  | 
Cc1nnc(S(=O)(=O)CC(=O)C23CC4CC(CC(C4)C2)C3)s1 [Compound 37, 1-(Adamantan-1-yl)-2-(5-methyl-[1,3,4]thiadiazole-2-sulfonyl)ethanone] |  | 17 µM | > 100 µM | 111 to 113 °C |  | 30 µM |  |  |  | 11 µM | > 100 µM | 
Cc1nnc(SCC(=O)C23CC4CC(CC(C4)C2)C3)n1C [Compound 38, 1-(Adamantan-1-yl)-2-[(4,5-dimethyl-1,2,4-triazol-3-yl)sulfanyl]ethanone] | 0.248 µM |  |  |  |  |  | 0.036 µM | inactive | inactive |  |  | 
Cc1nnc([S+]([O-])CC(=O)C23CC4CC(CC(C4)C2)C3)s1 (centres unmarked) [Compound 33, 1-(Adamantan-1-yl)-2-(5-methyl-[1,3,4]thiadiazole-2-sulfinyl)ethanone] | 0.044 µM |  |  | 127 to 129 °C |  |  | 0.026 µM |  |  |  |  | 
Cn1cnnc1SCC(=O)C12CC3CC(CC(C3)C1)C2 [Compound 28, 1-(Adamantan-1-yl)-2-(4-methyl-4H-[1,2,4]triazol-3-ylsulfanyl)-ethanone] |  | 3.6 µM | 21 µM |  |  | 62 µM |  | inactive | inactive |  |  | 8.7 µL/min/mg
